Measured values taken from the EternaBench riboswitch data.

How the values were obtained:
[1] = tested on: MS2 coat protein; test: apparent Kd, MS2 coat protein; higher = weaker binding; RNA-MaP array
Summary of the method: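 The designed RNAs, transcribed from sequenced DNA templates on an Illumina sequencing chip, were incubated with fluorescently labeled MS2 coat protein at room temperature. Protein ranged from 1.5 nM to 3 μM, with 0.8–1.5 h incubation at the lowest and 10–20 min at the highest concentrations, in Tris-HCl pH 7.5 buffer with KCl, MgCl2, BSA, DTT, tRNA and Tween20, with or without input ligand. The median of per-cluster binding-curve fits gives the apparent Kd, and designs measured on fewer than 10 clusters were excluded.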

[2] = tested on: MS2 coat protein; test: apparent Kd, MS2 coat protein; higher = weaker binding; RNA-MaP array; FMN 200 µM where present; settings: designed as: OFF switch for flavin mononucleotide
Summary of the method: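 Designs were transcribed by stalled E. coli RNA polymerase on Illumina sequencing-chip clusters. They were titrated with SNAP-549-labelled MS2 coat protein from 0.7 or 1.5 nM, doubling to 3 µM, in 100 mM Tris-HCl pH 7.5, 80 mM KCl, 4 mM MgCl2, BSA, DTT, yeast tRNA and Tween-20, without and then with constant ligand. The apparent Kd is the median of filtered per-cluster fits after normalisation of green signal to red-channel RNA signal and control-cluster median Fmax.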

[3] = designed as: ON switch for flavin mononucleotide, no ligand
[4] = ligand present: flavin mononucleotide, designed as: ON switch for flavin mononucleotide
[5] = designed as: OFF switch for flavin mononucleotide, no ligand
[6] = ligand present: flavin mononucleotide, designed as: OFF switch for flavin mononucleotide
[7] = designed as: ON switch for tryptophan, no ligand
[8] = ligand present: tryptophan, designed as: ON switch for tryptophan
[9] = ligand present: flavin mononucleotide

**Q.** How did the “apparent Kd” value [1, 3] turn out when “AUCCGUGCAGCAAAUGGAGUGACAUGAGGAUCACCCAUGUAUGAGGAUAUGGCUCCGCCAGGGUACCAGAAGGCAUAAGGGAGG” was run?
**A.** 908 nM

**Q.** What about the “apparent Kd” value [1, 4] of the same sequence?
**A.** 627 nM

**Q.** “CUGUUAAGUAAAGGAUAUCCUCCAACAGCUAGAGGAGAAGGUUACUCCUUAAUCCACAUGAGGAUCACCCAUGUUAGUGUAAGU” was tested. Which “apparent Kd” value [1, 3] did it give?
**A.** 11.5 nM

**Q.** What about the “apparent Kd” value [1, 4] of the same sequence?
**A.** 10.1 nM

**Q.** “AAAAGCAGGGUCAGGAUAUAGGGUUCACUGUUGGCCUAGAAGGGACAUGAGGAUCACCCAUGUAUAGUAGUGGG” was tested. Which “apparent Kd” value [1, 5] did it give?
**A.** 347 nM

**Q.** And the “apparent Kd” value [1, 6]?
**A.** 262 nM

**Q.** How did the “apparent Kd” value [1, 5] turn out when “CUACCUACAGGAUAUACAUGAGGAUCACCCAUGUUUCAACGUGGAACAGGUUGAACAUGUAGAAGGGAAUCGUU” was run?
**A.** 20.4 nM

**Q.** What about the “apparent Kd” value [1, 6] of the same sequence?
**A.** 17.2 nM

**Q.** Which “apparent Kd” value [1, 5] does the source give for “UCGUUGGCACAGAAGGGACUCUCGAAGCAUGUGUCAGGAUAUGUGCGCUACAUGAGGAUCACCCAUGUCAAGACCUGGUUAGCA” here?
**A.** 29.4 nM

**Q.** And the “apparent Kd” value [1, 6]?
**A.** 18.8 nM

**Q.** For “CUUGAACCAUCACAUGAGGAUCACCCAUGUAGACUAUAAACUGAGGAUAUCACAGCGAGCAGUCAUGAGAAGGCAGAAUGACGG”, which “apparent Kd” value [1, 3] is on record?
**A.** 15.3 nM

**Q.** What about the “apparent Kd” value [1, 4] of the same sequence?
**A.** 13.6 nM

**Q.** “GACCGGUAUCCAGGAUAUGCAAUUAUUUACAUGAGGAUCACCCAUGUCGCAAGAGUAGGGGUGUAGCAGAAGGGGACAACAGCA” was tested. Which “apparent Kd” value [1, 5] did it give?
**A.** 70.7 nM

**Q.** What about the “apparent Kd” value [1, 6] of the same sequence?
**A.** 62.7 nM

**Q.** “GCUUUAUUCUAGAAGGCUUAUCAUGCAUAAUGUCUAGAAGUUCAGACAUGAGGAUCACCCAUGUAAGAGGAUAUAGCGUAAAGU” was tested. Which “apparent Kd” value [1, 5] did it give?
**A.** 26.9 nM

**Q.** And the “apparent Kd” value [1, 6]?
**A.** 31.3 nM

**Q.** What does the source list for “CCUCGAACGGCAGGAUAUAUUGGUCAAAAUUCUAUAGAAGGGCCUCUCCCUGGAACAUGAGGAUCACCCAUGUGCGCACUUGUG”?
**A.** apparent Kd [1, 3]: 57.4 nM; apparent Kd [1, 4]: 61.9 nM

**Q.** “CGAUGACAUGAGGAUCACCCAUGUUGCGGUAUUCAAGGAUAUCCUGAGUUUUCAAGCAUUGGAGAAGGUGAUUUCG” was tested. Which “apparent Kd” value [1, 3] did it give?
**A.** 30.1 nM

**Q.** What about the “apparent Kd” value [1, 4] of the same sequence?
**A.** 26.1 nM

**Q.** For “GUAUGCCACAGGGACAUGAGGAUCACCCAUGUAAAUACGGAUAGAAGGCGACGAGCGUAGCUCUUCGAGGAUAUAUGCUUUUUG”, which “apparent Kd” value [1, 5] is on record?
**A.** 31.5 nM

**Q.** And the “apparent Kd” value [1, 6]?
**A.** 34.2 nM

**Q.** What does the source list for “UCUCACAUGAGGAUCACCCAUGUGUGCGGUCGAGGACCGGUACGGCCGCCACUCGAAUCCUUCCGCGAGAAGAUUGUACGACGGC”?
**A.** apparent Kd [1, 7]: 76.2 nM; apparent Kd [1, 8]: 65.2 nM

**Q.** What does the source list for “GUUUCACAUGAGGAUCACCCAUGUCAAUGCACUGUAGGAUAUGGUUGGUUUCCGCAGCGGCCAGAAGGACAAAUAU”?
**A.** apparent Kd [1, 3]: 51.2 nM; apparent Kd [1, 4]: 33.5 nM

**Q.** “CCAUGGUUGACGGCCGCCACUCAUUAGUCUUUGAGGUUGGCACAUGAGGAUCACCCAUGUCUGCAGAGGACCGGGUCUCGCCACA” was tested. Which “apparent Kd” value [1, 7] did it give?
**A.** 44.3 nM

**Q.** What about the “apparent Kd” value [1, 8] of the same sequence?
**A.** 44.2 nM

**Q.** What does the source list for “UUGUAACAUGAGGAUCACCCAUGUAUGAACUAACAAGGAUAUGCGUGAGUCAGAUAAGACGCAGAAGGUGUCAGAU”?
**A.** apparent Kd [1, 3]: 10.3 nM; apparent Kd [1, 4]: 7.55 nM

**Q.** Which “apparent Kd” value [1, 5] does the source give for “AUGUGUAUUGAAGGAUAUGAAGCCGGCAUAAAAUCAGAAGGUCAACUAAUUACACAUGAGGAUCACCCAUGUGAUGACAUGCUU” here?
**A.** 17.2 nM

**Q.** And the “apparent Kd” value [1, 6]?
**A.** 24.8 nM

**Q.** Which “apparent Kd” value [1, 5] does the source give for “UUAGACCUGCGAGGAUAUUCCAGACUAACUGAGGAAGAAGGCGCUAGAACAUGAGGAUCACCCAUGUAACAGGGAACACUUCGU” here?
**A.** 9.82 nM

**Q.** And the “apparent Kd” value [1, 6]?
**A.** 26.3 nM

**Q.** Which results are given for “ACACAGUCAGGAUAUACACAAAAUCUCAGUCUAGUAAGUAAACAUGAGGAUCACCCAUGUAGAAGGGACUUUAA”?
**A.** apparent Kd [1, 5]: 6.95 nM; apparent Kd [1, 6]: 7.79 nM

**Q.** “AUAGCCAAACAAGGAUAUACGCGCGUCACAGAAAAUGGGACAUGAGGAUCACCCAUGUGGGAAGAGUAGAAGGUGUUUCCAGAU” was tested. Which “apparent Kd” value [1, 5] did it give?
**A.** 251 nM

**Q.** What about the “apparent Kd” value [1, 6] of the same sequence?
**A.** 147 nM

**Q.** For “GACAGACAUGAGGAUCACCCAUGUGAUACAGGCGUAGGAUAUUCGUGAGGAUACAGAAAAGAAGAAGGACGGGAAG”, which “apparent Kd” value [1, 3] is on record?
**A.** 40.3 nM

**Q.** What about the “apparent Kd” value [1, 4] of the same sequence?
**A.** 38 nM

**Q.** “AAUACACUUGAGAAGGCCCAAACAUGAGGAUCACCCAUGUGACAUGUAAUCGCCGCGAAUGGAAGGGAGGAUAUCAGAAUCCAC” was tested. Which “apparent Kd” value [1, 3] did it give?
**A.** 16.2 nM

**Q.** And the “apparent Kd” value [1, 4]?
**A.** 17.5 nM

**Q.** “CUUUUGUGAGGAUAUUAGUAGUAAUUAAAUAAAAUUACUACUGAGAAGGCACAUGAGGAUCACCCAUGUUCCUC” was tested. Which “apparent Kd” value ([2]; no ligand) did it give?
**A.** 33.9 nM

**Q.** What about the “apparent Kd” value [2, 9] of the same sequence?
**A.** 158 nM

**Q.** “GCAUGGUAUGAGAAGGCAUAAUUUAUCUAACAACAUGAUUACAUGAGGAUCACCCAUGUUUCCAAUGAGGAUAUCAUACCGUGC” was tested. Which “apparent Kd” value ([2]; no ligand) did it give?
**A.** 7.83 nM

**Q.** And the “apparent Kd” value [2, 9]?
**A.** 7.12 nM
